Test [1] deals with Mus musculus. Briefly: Inhibition of spontaneous locomotor activity, after 5 hour of peroral administration in mouse. To be noted: po. Format: functional. In outline:
(§1)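 Mice in groups of five were dosed orally with gum arabic suspensions at 10 mL/kg after an overnight fast, with a vehicle control group. Locomotion was counted for 10 min in a photocell activity cage, in at least two groups per dose. ED50, by probit analysis, is the dose giving 50% inhibition against controls.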

For test [2], the system named is Mus musculus. Briefly: Anticonvulsant activity against pentylenetetrazole-induced convulsions, after 1 hour of peroral administration in mouse at a dose of 15 mg/kg. Format: functional. To be noted: route oral. The method, boiled down:
(§2)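 Compounds were dosed as bases suspended in arabic gum at 10 mL/kg orally, after an overnight fast, with vehicle controls. Protection meant no bilateral forepaw clonic seizures or head twitches (tryptamine), or no tonic hind-limb extension (the other two). ED50 is the dose protecting 50%, by probit analysis.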

Test [3] has as its system dog (Canis familiaris). Briefly: Antagonistic activity against apomorphine-induced emesis, after 5 hour of peroral administration in dogs. To be noted: Canis lupus familiaris, po.
In test [4] the test system is Mus musculus. Briefly: Anticonvulsant activity against pentylenetetrazole-induced convulsions, after 1 hour of peroral administration in mouse at a dose of 40 mg/kg. The conditions noted are these: route oral. The class given is functional. The method, boiled down: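 Male mice dosed orally (arabic gum, 10 mL/kg) 1 or 5 h before challenge with tryptamine 100 mg/kg iv, pentylenetetrazol 110 mg/kg ip, or maximal electroshock. Protection means no bilateral forepaw clonic seizures and head twitches (tryptamine) or no tonic hind-limb extension (others). ED50 protects 50% of mice.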

Test [5] relates to Mus musculus. Briefly: Effect on skeletal muscle tone, after 5 hour of peroral administration in mouse at a dose of 100 mg/kg. Format: functional. To be noted: Muscle tissue, route oral. The method, boiled down:
(§3)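 Male mice were placed for 1 h on a 60° inclined wire screen just after dosing and 4 h later. In a second test, trained mice hung by the forepaws from a horizontal 1.8 mm wire 15 cm up; normal mice touch it with a hind paw within 2 s and stay ≥1 min. ED50 is the dose making 50% fall. Dosing was oral in gum arabic suspension at 10 mL/kg after an overnight fast.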

The species entered for test [6] is Rattus norvegicus. Briefly: Body weight gain, after 2 hour of period of conditioned feeding in rats,. Format: functional. The method, boiled down: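 Female rats (250–280 g) were kept singly on a 22-h food deprivation schedule, with pellets 10–12 a.m. and water always available. After 30–40 days of training they were dosed 1 h before the 2-h feeding and weighed before and after it. Weight gain was expressed as a percentage of the two preceding control days. ED50 is the dose giving 50% reduction.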

Test [7] has as its system Mus musculus. Briefly: Inhibition of spontaneous motor activity after 5 hour of peroral administration in mouse. Format: functional. The conditions noted are these: po. In outline:
as §1

The test system of test [8] is Mus musculus. Briefly: Effect on skeletal muscle tone, after 1 hour of peroral administration in mouse at a dose of 100 mg/kg. Format: functional. To be noted: Muscle tissue, route oral. In outline: as §3
Test [9] concerns Mus musculus. Briefly: Anticonvulsant activity against electroshock-induced convulsions, after 5 hour of peroral administration in mouse at a dose of 40 mg/kg. Format: functional. To be noted: route oral. In outline: as §2
The subject of test [10] is Mus musculus. Briefly: Inhibitory activity against tremorine-induced salivation, after 5 hour of peroral administration in mouse at a dose of 60 mg/kg. The class given is functional. The conditions noted are these: route oral. In outline: (§4)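 Male mice fasted overnight, dosed orally with arabic gum suspension (10 mL/kg) 1 or 5 h before test, vehicle controls included. Tremorine 20 mg/kg ip given 1 h after compounds; central (tremor) and peripheral (salivation) parasympathetic signs recorded. ED50 = dose protecting 50% of animals, by probit analysis.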

Test [11] deals with dog (Canis familiaris). Briefly: Antagonistic activity against apomorphine-induced emesis, after 5 hour of peroral administration in dogs. The conditions noted are these: Canis lupus familiaris, po. The source holds these as a separate data set.
Test [12] deals with Mus musculus. Briefly: Anticonvulsant activity against tryptamine-induced convulsions, after 1 hour of peroral administration in mouse at a dose of 40 mg/kg. The class given is functional. To be noted: route oral. In outline:
as §2

Test [13] concerns Rattus norvegicus. Briefly: Activity to evoke catalepsy, after 1 hour of peroral administration in rats at a dose of 200 mg/kg. The class given is functional. The conditions noted are these: route oral. The method, boiled down:
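Rats fasted overnight and given oral doses in arabic gum suspension (10 mL/kg), 1 h before screening or 1 and 5 h before profile testing. Forelegs placed on a horizontal bar 7 cm high, three times at 5-min intervals. Immobility of at least 15 s counts as catalepsy. ED50 is the dose giving catalepsy in 50% of rats, by probit analysis. Parenthetical entries give the maximal dose and percent activity.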

Test [14] has as its system Mus musculus. Briefly: Potentiation against pentobarbital-induced sleeping, after 5 hour of peroral administration in mouse at a dose of 100 mg/kg. The conditions noted are these: route oral. The class given is functional. The method, boiled down:
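Female mice fasted overnight, dosed orally 1 or 5 h beforehand as arabic gum suspension, 10 mL/kg, with vehicle controls. Subhypnotic pentobarbital 10 mg/kg iv; 3 min later placed on back, effect scored as complete loss of righting reflex for at least 15 s. ED50 = dose producing this in 50% of mice, probit analysis.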

Test [15] has as its system Rattus norvegicus. Briefly: Antagonistic activity against apomorphine-induced stereotypy in rats, by administering perorally at a dose of 100 mg/kg. The class given is functional. To be noted: route oral. In outline: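 Male rats fasted overnight and given oral doses in arabic gum suspension (10 mL/kg) 1 h, or 1 and 5 h, before challenge. Apomorphine 3 mg/kg iv, with stereotypy observed 20 min later. ED50 is the dose inhibiting stereotypy in 50% of rats, per Janssen's method. Parenthetical entries give the maximal dose and percent activity.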

For test [16], the system named is Mus musculus. Briefly: Anticonvulsant activity against pentylenetetrazole-induced convulsions, after 5 hour of peroral administration in mouse at a dose of 100 mg/kg. Format: functional. To be noted: route oral. In outline: as §2
For test [17], the system named is Mus musculus. Briefly: Activity of inclined screen in mouse, after 5 hour of peroral administration in mouse at a dose of 100 mg/kg. The class given is functional. The conditions noted are these: route oral. In outline: (§5)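 Male mice dosed orally (arabic gum suspension, 10 mL/kg, fasted overnight) 1 or 5 h before testing. Placed for 1 h on a wire screen bent at 60° to the horizontal. Ataxic or miorelaxed mice slide off. ED50 is the dose at which 50% of mice fall, by probit analysis. Ten animals per dose, with vehicle controls.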

The test system of test [18] is Rattus norvegicus. Briefly: Inhibitory activity against norepinephrine-induced lethality, after 1 hour of peroral administration in rat at a dose of 40 mg/kg. The conditions noted are these: route oral. Format: functional. In outline:
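Rats (80–90 g) dosed orally (arabic gum, 10 mL/kg) 1 or 5 h before norepinephrine 0.5 mg/kg iv, which kills unprotected rats within 30 min. ED50 is the dose protecting 50% of rats from lethality, by probit analysis.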

Test [19] relates to Mus musculus. Briefly: Effect on skeletal muscle tone, after 1 hour of peroral administration in mouse at a dose of 200 mg/kg. Format: functional. To be noted: Muscle tissue, route oral. The method, boiled down: as §3
The subject of test [20] is Mus musculus. Briefly: Anticonvulsant activity against tryptamine-induced convulsions, after 5 hour of peroral administration in mouse at a dose of 40 mg/kg. Format: functional. To be noted: route oral. The method, boiled down: as §2
In test [21] the test system is Rattus norvegicus. Briefly: Inhibition against conditioned avoidance response, after 1 hour of peroral administration in rats at a dose of 40 mg/kg. To be noted: route oral. The class given is functional. In outline:
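Male rats were trained in a shuttle box to avoid grid-floor shock by crossing compartments during a warning period. Dosing was oral as a gum arabic suspension at 10 mL/kg after an overnight fast. Percent inhibition was computed against a pretraining test. ED50 is the dose giving 50% inhibition.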

The subject of test [22] is Mus musculus. Briefly: Inhibitory activity against tremorine-induced salivation, after 1 hour of peroral administration in mouse at dose of 60 mg/kg. Format: functional. The conditions noted are these: route oral. The method, boiled down: as §4
Test [23] concerns Mus musculus. Briefly: Anticonvulsant activity against tryptamine-induced convulsions, after 5 hour of peroral administration in mouse at dose of 40 mg/kg. The conditions noted are these: route oral. The class given is functional. In outline: as §2
Test [24] relates to Mus musculus. Briefly: Activity of inclined screen in mouse, after 5 hour of peroral administration in mouse at dose of 100 mg/kg. Format: functional. The conditions noted are these: route oral. In outline: as §5
For test [25], the system named is Mus musculus. Briefly: Inhibitory activity against tremorine-induced tremors, after 5 hour of peroral administration in mouse at dose of 60 mg/kg. Format: functional. The conditions noted are these: route oral. In outline: as §4

Molecules are shown by their SMILES.

With `CN(C)CCCN1c2ccccc2Sc2ccc(Cl)cc21` [CHLORPROMAZINE], the ED50 in the test with Mus musculus [1] worked out at 4.8 mg/kg; with dog (Canis familiaris) [3], 7.5 mg/kg. In the test with Mus musculus [2], this compound registered an inhibition in vivo at 15 mg/kg of 0%.

Turning to `COc1ccccc1N1CCN(CCCC(=O)c2ccc(F)cc2)CC1` [FLUANISONE], the inhibition in vivo at 40 mg/kg with Mus musculus [4] and in the test with Mus musculus [9] was 0% in each case. Also, the inhibition in vivo at 100 mg/kg was determined as 0% with Mus musculus [5] and 30% in the test on Mus musculus [8]. For the same compound, the figures for the ED50 in the test filed under Rattus norvegicus [6] and in the test on Mus musculus [7] were 6 mg/kg and 15.7 mg/kg, respectively. In addition, the inhibition in vivo at 60 mg/kg with Mus musculus [10] is 0%.

For the compound `O=C(CCCN1CCC(O)(c2ccc(Cl)cc2)CC1)c1ccc(F)cc1` [HALOPERIDOL], the ED50 with dog (Canis familiaris) [11] was found to be 0.04 mg/kg.

Consider `O=c1[nH]c(-c2ccc(F)cc2)c(CCN2CCN(c3cc(Cl)cc(Cl)c3)CC2)o1` [LODIPERONE], for which the inhibition in vivo at 40 mg/kg with Mus musculus [12] worked out at 0%; in the test on Rattus norvegicus [18], 10%; with Mus musculus [20] it was 0%; in the test on Rattus norvegicus [21], 44%. Also, the inhibition in vivo at 200 mg/kg was 0% in the test with Rattus norvegicus [13] and 10% in the test on Mus musculus [19]. Besides, the inhibition in vivo at 100 mg/kg in the test on Mus musculus [14], in the test on Rattus norvegicus [15], in the test on Mus musculus [16] and with Mus musculus [17] was 0% each time. In the test with Mus musculus [10], the inhibition in vivo at 60 mg/kg came out at 0%.

Consider `COc1ccccc1N1CCN(CCc2oc(=O)[nH]c2-c2ccc(F)cc2)CC1` [ZOLOPERONE], for which the inhibition in vivo at 60 mg/kg with Mus musculus [22] and with Mus musculus [25] was 0% each time. This compound returned an inhibition in vivo at 40 mg/kg with Mus musculus [23] of 0%. Further, at 100 mg/kg the inhibition in vivo with Mus musculus [24] was 0%.

For the origin of these results see ChEMBL document CHEMBL1124344, “5-Piperazinylalkyl-2(3H)-oxazolones with neuroleptic activity” (J Med Chem, 1989).
